As usually defined, the inhibition is the share of the control response that was lost under treatment.

Our source for the inhibition values is ChEMBL document CHEMBL1165965, “Synthesis and structure-activity relationships of 1,2,3,4-tetrahydropyrido[2,3-b]pyrazines as potent and selective inhibitors of the anaplastic lymphoma kinase” (Bioorg Med Chem, 2010).

The target of test [1] is Insulin-like growth factor 1 receptor (Homo sapiens) (UniProt P08069). In words: Inhibition of IGF1R at 1 uM. Put shortly:
(§1)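 Single-concentration screen on the Ambit KINOMEscan platform, run against a panel of 250–400 kinases. Per-kinase inhibition was also summarized as S(90), the fraction of kinases inhibited by more than 90%.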

Test [2] concerns the target Insulin receptor-related protein (Homo sapiens) (UniProt P14616). In words: Inhibition of INSRR at 1 uM. Put shortly: as §1
For test [3], the target named is Tyrosine-protein kinase JAK1 (Homo sapiens) (UniProt P23458). As to the kind of experiment: Inhibition of JAK1 JH2 pseudokinase domain at 1 uM. Put shortly:
as §1

In test [4] the target is Tyrosine-protein kinase Lyn (Homo sapiens) (UniProt P07948). As to the kind of experiment: Inhibition of LYN at 1 uM. The method in brief: as §1
The target of test [5] is Cyclin-dependent kinase 16 (Homo sapiens) (UniProt Q00536). As to the kind of experiment: Inhibition of PCTK1 at 1 uM.
Test [6] concerns the target Proto-oncogene tyrosine-protein kinase receptor Ret (Homo sapiens) (UniProt P07949). As to the kind of experiment: Inhibition of RET at 1 uM.
The target in test [7] is Rho-associated protein kinase 1 (Homo sapiens) (UniProt Q13464). As to the kind of experiment: Inhibition of ROCK1 at 1 uM.
Test [8] concerns the target Serine/threonine-protein kinase SBK1 (Homo sapiens) (UniProt Q52WX2). As to the kind of experiment: Inhibition of SBK1 at 1 uM.
For test [9], the target named is Serine/threonine-protein kinase 16 (Homo sapiens) (UniProt O75716). In words: Inhibition of STK16 at 1 uM.
The target in test [10] is T1, Serine/threonine-protein kinase TBK1 (Homo sapiens) (UniProt Q9UHD2).
T1 sequence (whole entry): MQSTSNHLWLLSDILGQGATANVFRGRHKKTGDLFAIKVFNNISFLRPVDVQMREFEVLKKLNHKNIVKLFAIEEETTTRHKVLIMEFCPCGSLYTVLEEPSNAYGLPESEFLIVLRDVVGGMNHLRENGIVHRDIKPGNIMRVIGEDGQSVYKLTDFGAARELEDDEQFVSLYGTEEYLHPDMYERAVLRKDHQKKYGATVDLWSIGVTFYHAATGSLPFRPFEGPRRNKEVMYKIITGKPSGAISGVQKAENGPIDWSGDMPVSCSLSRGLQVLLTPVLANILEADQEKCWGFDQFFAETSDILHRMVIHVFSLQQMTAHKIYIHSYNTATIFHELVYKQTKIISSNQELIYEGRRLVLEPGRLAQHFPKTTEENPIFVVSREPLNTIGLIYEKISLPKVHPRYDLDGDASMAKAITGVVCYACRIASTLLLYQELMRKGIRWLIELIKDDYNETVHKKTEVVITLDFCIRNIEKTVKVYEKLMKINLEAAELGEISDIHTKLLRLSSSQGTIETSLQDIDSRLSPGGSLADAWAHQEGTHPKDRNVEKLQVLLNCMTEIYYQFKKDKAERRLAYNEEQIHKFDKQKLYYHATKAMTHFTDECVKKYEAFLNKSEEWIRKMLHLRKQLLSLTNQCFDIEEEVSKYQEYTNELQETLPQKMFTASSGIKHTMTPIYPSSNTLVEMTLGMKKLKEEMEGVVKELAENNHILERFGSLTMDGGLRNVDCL
As to the kind of experiment: Inhibition of TBK1 at 1 uM.

For test [11], the system named is Tyrosine-protein kinase ABL1 (Homo sapiens), P00519 [H396P]. As to the kind of experiment: Inhibition of ABL1 H396P mutant at 1 uM. Put shortly:
(§2)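 Ambit KINOMEscan screen at a single concentration across a 250–400 kinase panel, recorded as percent inhibition. Selectivity was expressed as S(90), the fraction of kinases inhibited >90%.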

In test [12] the test system is Tyrosine-protein kinase ABL1 (Homo sapiens), P00519 [T315I]. As to the kind of experiment: Inhibition of ABL1 T315I mutant at 1 uM. The method in brief:
as §2

Test [13] deals with Aurora kinase B (Homo sapiens) (UniProt Q96GD4). In words: Inhibition of AURKB at 1 uM. The method in brief:
as §2

For test [14], the target named is Casein kinase I isoform gamma-2 (Homo sapiens) (UniProt P78368). In words: Inhibition of CSNK1G2 at 1 uM. Put shortly: (§3)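 Single-concentration screen using Ambit Bioscience KINOMEscan technology across a panel of 250–400 kinases. Per-kinase inhibition from this screen was summarized as S(90), the fraction of kinases inhibited by more than 90%.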
Test [15] deals with Casein kinase I isoform gamma-3 (Homo sapiens) (UniProt Q9Y6M4). In words: Inhibition of CSNK1G3 at 1 uM. The method in brief:
as §3

Test [16] has as its target Death-associated protein kinase 3 (Homo sapiens) (UniProt O43293). In words: Inhibition of DAPK3 at 1 uM. The method in brief: as §3
Test [17] concerns the target T2, Epidermal growth factor receptor (Homo sapiens) (UniProt P04626+P00533+Q15303+P21860). As to the kind of experiment: Inhibition of EGFR E746-A750del mutant at 1 uM. The class given is protein assay. Put shortly:
as §3

The target in test [18] is T2, Epidermal growth factor receptor (Homo sapiens). As to the kind of experiment: Inhibition of EGFR L747-E749del, A750P mutant at 1 uM. The class given is protein assay. Put shortly: as §3
The target is the same in test [19]. In words: Inhibition of EGFR L747-S752del, P753S mutant at 1 uM. The class given is protein assay. Put shortly: as §3
The target in test [20] is Tyrosine-protein kinase Fes/Fps (Homo sapiens) (UniProt P07332). In words: Inhibition of FES at 1 uM. The method in brief: as §3
Test [21] addresses Fibroblast growth factor receptor 3 (Homo sapiens) (UniProt P22607). As to the kind of experiment: Inhibition of FGFR3 at 1 uM. Put shortly: as §1
Test [22] concerns the target T3, Rhodopsin kinase GRK7 (Homo sapiens) (UniProt Q8WTQ7).
T3 sequence (whole entry): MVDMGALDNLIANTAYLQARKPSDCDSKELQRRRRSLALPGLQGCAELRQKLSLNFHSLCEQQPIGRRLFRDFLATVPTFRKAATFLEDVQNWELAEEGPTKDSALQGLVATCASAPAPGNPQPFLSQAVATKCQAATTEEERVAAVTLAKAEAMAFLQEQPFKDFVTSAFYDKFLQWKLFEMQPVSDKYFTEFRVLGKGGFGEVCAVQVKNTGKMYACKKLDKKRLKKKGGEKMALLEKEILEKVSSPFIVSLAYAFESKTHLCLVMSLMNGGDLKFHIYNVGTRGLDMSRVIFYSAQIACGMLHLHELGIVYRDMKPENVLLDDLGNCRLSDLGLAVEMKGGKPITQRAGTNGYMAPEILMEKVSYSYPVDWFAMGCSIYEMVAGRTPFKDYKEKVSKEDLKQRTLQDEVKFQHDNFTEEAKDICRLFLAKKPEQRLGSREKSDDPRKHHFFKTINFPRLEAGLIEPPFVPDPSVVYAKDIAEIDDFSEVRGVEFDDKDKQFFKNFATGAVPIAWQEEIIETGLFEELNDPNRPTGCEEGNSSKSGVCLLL
In words: Inhibition of GRK7 at 1 uM.

Test [23] has as its target Glycogen synthase kinase-3 alpha (Homo sapiens) (UniProt P49840). As to the kind of experiment: Inhibition of GSK3A at 1 uM. The method in brief:
as §1

Some results are limits rather than exact numbers.

Sequence of Fibroblast growth factor receptor 3 (Homo sapiens) (P22607 23-806 limits assumed): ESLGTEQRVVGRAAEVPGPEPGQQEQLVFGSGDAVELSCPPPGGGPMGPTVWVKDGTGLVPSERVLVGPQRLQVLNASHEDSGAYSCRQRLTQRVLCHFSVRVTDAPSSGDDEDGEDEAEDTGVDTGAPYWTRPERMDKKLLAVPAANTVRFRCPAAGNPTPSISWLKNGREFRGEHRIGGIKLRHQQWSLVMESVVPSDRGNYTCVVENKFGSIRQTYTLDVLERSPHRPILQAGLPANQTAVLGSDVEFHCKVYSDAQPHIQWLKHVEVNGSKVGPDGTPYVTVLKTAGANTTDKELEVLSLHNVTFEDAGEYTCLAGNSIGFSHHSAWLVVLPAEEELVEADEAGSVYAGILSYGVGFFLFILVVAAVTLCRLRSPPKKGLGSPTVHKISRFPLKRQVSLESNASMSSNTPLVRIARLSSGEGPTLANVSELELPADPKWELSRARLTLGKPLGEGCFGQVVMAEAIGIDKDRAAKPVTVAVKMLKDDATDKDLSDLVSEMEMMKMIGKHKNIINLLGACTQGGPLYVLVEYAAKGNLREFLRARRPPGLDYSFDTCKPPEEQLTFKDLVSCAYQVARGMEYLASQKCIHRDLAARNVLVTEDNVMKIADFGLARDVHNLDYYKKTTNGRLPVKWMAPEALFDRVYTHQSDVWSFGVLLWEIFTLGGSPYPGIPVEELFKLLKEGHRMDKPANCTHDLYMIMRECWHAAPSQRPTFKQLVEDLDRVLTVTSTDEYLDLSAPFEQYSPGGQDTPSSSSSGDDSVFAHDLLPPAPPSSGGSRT
Sequence of Tyrosine-protein kinase JAK1 (Homo sapiens) (P23458 whole entry, the tested form may be a part): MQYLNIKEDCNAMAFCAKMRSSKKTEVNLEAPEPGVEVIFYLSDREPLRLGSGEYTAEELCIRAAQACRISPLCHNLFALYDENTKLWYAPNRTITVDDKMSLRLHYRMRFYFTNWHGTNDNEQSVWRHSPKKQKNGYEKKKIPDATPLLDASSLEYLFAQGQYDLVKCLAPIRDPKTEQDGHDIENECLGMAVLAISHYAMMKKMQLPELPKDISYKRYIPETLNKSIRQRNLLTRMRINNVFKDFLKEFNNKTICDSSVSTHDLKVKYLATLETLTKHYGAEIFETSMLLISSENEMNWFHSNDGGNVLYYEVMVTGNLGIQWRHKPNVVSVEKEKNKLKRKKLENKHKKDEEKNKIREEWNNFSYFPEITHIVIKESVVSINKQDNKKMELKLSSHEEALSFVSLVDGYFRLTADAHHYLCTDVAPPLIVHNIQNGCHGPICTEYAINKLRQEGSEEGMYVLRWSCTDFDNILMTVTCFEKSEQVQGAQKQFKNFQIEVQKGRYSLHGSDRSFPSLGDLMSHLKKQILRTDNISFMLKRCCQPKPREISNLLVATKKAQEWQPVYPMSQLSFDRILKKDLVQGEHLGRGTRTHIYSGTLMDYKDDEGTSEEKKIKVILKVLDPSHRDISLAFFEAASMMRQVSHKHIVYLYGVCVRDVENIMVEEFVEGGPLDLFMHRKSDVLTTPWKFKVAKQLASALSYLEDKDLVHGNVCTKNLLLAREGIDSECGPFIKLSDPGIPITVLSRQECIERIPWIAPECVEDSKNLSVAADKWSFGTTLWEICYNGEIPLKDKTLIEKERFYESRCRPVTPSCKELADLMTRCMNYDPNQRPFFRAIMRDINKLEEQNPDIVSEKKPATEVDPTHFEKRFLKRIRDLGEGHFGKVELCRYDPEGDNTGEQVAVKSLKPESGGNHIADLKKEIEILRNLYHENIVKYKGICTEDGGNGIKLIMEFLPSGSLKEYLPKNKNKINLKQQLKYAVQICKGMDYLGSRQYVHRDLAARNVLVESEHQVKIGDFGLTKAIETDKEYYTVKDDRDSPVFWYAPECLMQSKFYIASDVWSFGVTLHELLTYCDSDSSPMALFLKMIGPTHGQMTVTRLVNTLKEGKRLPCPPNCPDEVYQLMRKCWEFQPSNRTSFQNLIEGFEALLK
Sequence of Rho-associated protein kinase 1 (Homo sapiens) (Q13464 2-1354 limits assumed): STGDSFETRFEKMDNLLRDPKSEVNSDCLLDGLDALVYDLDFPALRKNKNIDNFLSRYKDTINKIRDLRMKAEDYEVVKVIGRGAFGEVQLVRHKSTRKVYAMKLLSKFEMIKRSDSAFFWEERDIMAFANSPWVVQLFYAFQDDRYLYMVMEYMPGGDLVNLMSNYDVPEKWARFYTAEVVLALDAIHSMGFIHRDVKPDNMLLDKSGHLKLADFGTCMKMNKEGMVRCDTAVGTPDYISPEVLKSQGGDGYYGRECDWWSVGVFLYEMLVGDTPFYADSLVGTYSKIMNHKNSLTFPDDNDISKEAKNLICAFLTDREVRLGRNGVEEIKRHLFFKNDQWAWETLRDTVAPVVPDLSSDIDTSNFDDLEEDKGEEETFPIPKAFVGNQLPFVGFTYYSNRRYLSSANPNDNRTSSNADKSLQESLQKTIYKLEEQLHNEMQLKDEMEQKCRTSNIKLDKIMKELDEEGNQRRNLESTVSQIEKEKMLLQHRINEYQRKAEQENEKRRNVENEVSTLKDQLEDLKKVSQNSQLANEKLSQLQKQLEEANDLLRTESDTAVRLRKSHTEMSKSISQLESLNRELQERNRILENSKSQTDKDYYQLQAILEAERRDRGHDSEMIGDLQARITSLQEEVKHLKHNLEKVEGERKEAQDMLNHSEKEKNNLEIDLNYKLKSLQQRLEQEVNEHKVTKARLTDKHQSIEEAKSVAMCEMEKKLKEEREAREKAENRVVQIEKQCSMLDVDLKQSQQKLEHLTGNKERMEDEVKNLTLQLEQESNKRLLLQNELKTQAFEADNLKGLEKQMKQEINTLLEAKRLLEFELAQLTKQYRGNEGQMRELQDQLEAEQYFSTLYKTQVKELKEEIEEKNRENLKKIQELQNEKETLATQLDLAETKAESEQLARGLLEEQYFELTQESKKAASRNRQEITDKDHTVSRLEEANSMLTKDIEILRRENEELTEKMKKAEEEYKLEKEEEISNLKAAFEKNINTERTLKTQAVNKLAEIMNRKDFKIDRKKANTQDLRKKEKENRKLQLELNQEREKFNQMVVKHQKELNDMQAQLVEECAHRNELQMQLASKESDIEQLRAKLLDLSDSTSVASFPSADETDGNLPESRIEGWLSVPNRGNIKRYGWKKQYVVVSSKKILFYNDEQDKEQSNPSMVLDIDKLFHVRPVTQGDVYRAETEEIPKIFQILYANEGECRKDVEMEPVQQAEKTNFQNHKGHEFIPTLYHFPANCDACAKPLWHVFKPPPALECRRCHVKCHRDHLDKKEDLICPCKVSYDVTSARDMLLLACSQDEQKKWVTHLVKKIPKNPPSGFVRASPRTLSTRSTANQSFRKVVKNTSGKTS
Sequence of Serine/threonine-protein kinase 16 (Homo sapiens) (O75716 whole entry): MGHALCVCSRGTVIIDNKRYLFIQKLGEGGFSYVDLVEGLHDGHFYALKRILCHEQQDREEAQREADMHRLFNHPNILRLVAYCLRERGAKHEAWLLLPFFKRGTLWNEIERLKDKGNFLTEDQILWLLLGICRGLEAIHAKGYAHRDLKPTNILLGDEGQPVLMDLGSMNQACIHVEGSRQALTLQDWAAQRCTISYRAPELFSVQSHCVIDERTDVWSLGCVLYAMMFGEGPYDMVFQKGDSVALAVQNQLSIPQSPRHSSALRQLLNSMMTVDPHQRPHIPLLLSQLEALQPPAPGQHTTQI
Sequence of Casein kinase I isoform gamma-2 (Homo sapiens) (P78368 whole entry, looked up, canonical isoform): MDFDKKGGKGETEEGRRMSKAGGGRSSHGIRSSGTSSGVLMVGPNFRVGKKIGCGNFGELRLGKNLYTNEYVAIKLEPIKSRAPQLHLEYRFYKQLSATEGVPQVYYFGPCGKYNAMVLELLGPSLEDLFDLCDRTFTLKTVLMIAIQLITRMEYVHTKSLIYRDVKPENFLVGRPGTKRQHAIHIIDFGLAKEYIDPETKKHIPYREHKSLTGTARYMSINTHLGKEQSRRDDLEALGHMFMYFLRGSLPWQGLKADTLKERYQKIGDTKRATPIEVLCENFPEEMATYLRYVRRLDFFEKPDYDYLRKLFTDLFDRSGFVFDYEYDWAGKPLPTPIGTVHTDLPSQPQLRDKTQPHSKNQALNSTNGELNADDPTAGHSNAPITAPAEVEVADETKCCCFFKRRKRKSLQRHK
Sequence of Glycogen synthase kinase-3 alpha (Homo sapiens) (P49840 2-483 limits assumed): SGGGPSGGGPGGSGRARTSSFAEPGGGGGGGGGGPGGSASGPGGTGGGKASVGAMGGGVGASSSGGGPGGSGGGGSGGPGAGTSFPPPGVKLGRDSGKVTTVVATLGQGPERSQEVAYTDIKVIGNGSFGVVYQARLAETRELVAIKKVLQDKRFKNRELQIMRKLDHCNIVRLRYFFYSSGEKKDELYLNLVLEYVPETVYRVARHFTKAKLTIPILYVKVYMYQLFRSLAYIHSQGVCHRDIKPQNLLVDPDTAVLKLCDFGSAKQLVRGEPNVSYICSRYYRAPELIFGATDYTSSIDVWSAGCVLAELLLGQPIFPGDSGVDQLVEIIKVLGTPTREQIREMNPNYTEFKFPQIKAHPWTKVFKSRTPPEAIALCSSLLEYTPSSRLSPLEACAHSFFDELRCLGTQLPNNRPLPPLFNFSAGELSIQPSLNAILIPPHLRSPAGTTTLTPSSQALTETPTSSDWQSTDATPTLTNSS
Sequence of Casein kinase I isoform gamma-3 (Homo sapiens) (Q9Y6M4 whole entry, looked up, canonical isoform): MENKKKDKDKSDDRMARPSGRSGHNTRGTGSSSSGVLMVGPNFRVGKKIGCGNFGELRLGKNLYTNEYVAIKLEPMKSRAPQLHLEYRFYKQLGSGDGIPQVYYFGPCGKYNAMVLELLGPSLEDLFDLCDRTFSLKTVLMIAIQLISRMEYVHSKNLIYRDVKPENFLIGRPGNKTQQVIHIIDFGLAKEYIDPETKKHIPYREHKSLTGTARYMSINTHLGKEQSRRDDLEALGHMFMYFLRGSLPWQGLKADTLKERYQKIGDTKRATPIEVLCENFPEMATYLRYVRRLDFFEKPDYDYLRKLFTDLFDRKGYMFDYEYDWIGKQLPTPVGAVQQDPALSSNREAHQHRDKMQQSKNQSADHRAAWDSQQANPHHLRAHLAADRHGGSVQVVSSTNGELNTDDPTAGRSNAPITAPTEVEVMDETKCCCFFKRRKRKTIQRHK

Consider `CN1CCN(c2ccc(-c3cnc4c(c3)N(Cc3cc(Cl)ccc3Cl)CCN4)cn2)CC1`, for which the inhibition in test [1], in test [2], in [3], in test [4], in test [5] and in [6] was less than 50% in each case. Moreover, the inhibition in test [7], in test [8], in test [9], in test [10], in test [11] and in test [12] was less than 50% throughout. For the same compound, the inhibition in test [13], in test [14], in [15], in test [16], in test [17] and in test [18] was less than 50% in each case. Besides, the inhibition in test [19], in test [20], in test [21], in test [22] and in [23] was less than 50% throughout.

Turning to `CN1CCN(c2ccc(-c3cnc4c(c3)N(Cc3cc(Cl)ccc3C(F)(F)F)CCN4)cn2)CC1`, the inhibition in test [1], in test [2], in test [3], in [4], in test [5] and in test [6] was less than 50% in each case. Further, the inhibition in test [7], in test [8], in test [9], in test [10], in test [11] and in [12] was less than 50% throughout. Besides, the inhibition in test [13], in [14], in test [15], in test [16], in [17] and in [18] was less than 50% throughout. The inhibition in test [19], in test [20], in test [21], in test [22] and in test [23] was less than 50% in each case.

For `CN1CCN(c2ccc(-c3cnc4c(c3)N(Cc3c(F)ccc(F)c3Cl)CCN4)cn2)CC1`, the inhibition in [1], in [2], in [3], in test [4], in [5] and in [6] was less than 50% each time. Besides, the inhibition was less than 50% in test [7]; less than 50% in test [8]; less than 50% in test [9]; less than 50% in test [10]; 85% in [11]; 95% in test [12]. The inhibition in test [13], in test [14], in test [15], in test [16], in [17] and in [18] was less than 50% in each case. For the same compound, the inhibition in test [19], in test [20], in test [21], in [22] and in test [23] was less than 50% each time.

Consider `CC(=O)N1CCN(c2cc(-c3cnc4c(c3)N(Cc3cc(Cl)ccc3C(F)(F)F)CCN4)ccn2)CC1`, for which the inhibition in [1], in [2], in test [3], in test [4], in test [5] and in test [6] was less than 50% each time. The inhibition in test [7], in [8], in test [9], in test [10], in test [11] and in test [12] was less than 50% in each case. The inhibition in test [13], in [14], in test [15], in test [16], in [17] and in [18] was less than 50% each time. For the same compound, the inhibition in test [19], in test [20], in test [21], in [22] and in [23] was less than 50% in each case.
